Test results published in ChEMBL document CHEMBL1153824, “Novel isothiourea derivatives as potent neuroprotectors and cognition enhancers: synthesis, biological and physicochemical properties” (J Med Chem, 2009).
Values belong to the compound of their own block, whether it stands above or below them. Active and inactive are the calls of the source. The rule behind the calls is not given here.

What was measured:
[1] = organism: Rattus norvegicus; assay: Agonist activity at AMPA receptor in rat purkinje neurons assessed as potentiation of 500 uM kainate-induced transmembrane current at 50 uM relative to kainate; assay type: functional
Procedure, shortened: (§1)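 Whole-cell patch-clamp on Purkinje neurons freshly dissociated from cerebellum of 14-18 day old rats. Slices were incubated 1 h in saline, then treated with Pronase and collagenase at 34 °C under O2 and triturated. Extracellular saline was HEPES-buffered, pH 7.32, with KCl/EGTA/ATP pipette solution. Agonist (kainate or glutamate) was applied with or without compound by fast perfusion. Potentiation was taken relative to the agonist-alone current.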

[2] = organism: Rattus norvegicus; assay: Agonist activity at AMPA receptor in rat purkinje neurons assessed as potentiation of 500 uM glutamate-induced transmembrane current at 30 uM relative to glutamate; assay type: functional; procedure, shortened: as §1
[3] = organism: Rattus norvegicus; assay: Agonist activity at AMPA receptor in rat purkinje neurons assessed as potentiation of kainate-induced transmembrane current at 30 uM by patch-clamp technique relative to kainate; assay type: functional; procedure, shortened: as §1
[4] = organism: Rattus norvegicus; assay: Agonist activity at AMPA receptor in rat purkinje neurons assessed as potentiation of 1000 uM kainate-induced transmembrane current at 30 uM by patch-clamp technique relative to kainate; assay type: functional; procedure, shortened: as §1
[5] = organism: Rattus norvegicus; assay: Agonist activity at AMPA receptor in rat purkinje neurons assessed as potentiation of glutamate-induced transmembrane current at 30 uM by patch-clamp technique relative to kainate; assay type: functional; procedure, shortened: as §1
[6] = organism: Rattus norvegicus; assay: Agonist activity at AMPA receptor in rat purkinje neurons assessed as potentiation of 4000 uM kainate-induced transmembrane current at 30 uM by patch-clamp technique relative to kainate; assay type: functional; procedure, shortened: as §1
[7] = target: T1, Glutamate NMDA receptor (Rattus norvegicus) (UniProt P35439+Q00959+Q00960+Q00961+Q62645+Q8VHN2+Q9R1M7); assay: Antagonist activity at NMDA receptor in rat cerebral cortex neurons assessed as 50 uM NMDA-induced current at 10 uM relative to control; assay type: functional, tissue-based; design: scale not given: the % may be the effect or the level left
Procedure, shortened: (§2)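 Whole-cell currents were evoked by NMDA (50, 100, 5000 or 10000 µM) in a heterogeneous primary culture of rat cerebral cortex neurons. Compound was tested at 0.5-30 µM. Current amplitude was expressed as percent of the NMDA-alone control.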

[8] = target: T1, Glutamate NMDA receptor (Rattus norvegicus); assay: Antagonist activity at NMDA receptor in rat cerebral cortex neurons assessed as 10000 uM NMDA-induced current at 30 uM relative to control; assay type: functional, tissue-based; design: scale not given: the % may be the effect or the level left; procedure, shortened: as §2
[9] = target: T1, Glutamate NMDA receptor (Rattus norvegicus); assay: Antagonist activity at NMDA receptor in rat cerebral cortex neurons assessed as 50 uM NMDA-induced current at 2 uM relative to control; assay type: functional, tissue-based; design: scale not given: the % may be the effect or the level left; procedure, shortened: as §2
[10] = target: T1, Glutamate NMDA receptor (Rattus norvegicus); assay: Antagonist activity at NMDA receptor in rat cerebral cortex neurons assessed as 5000 uM NMDA-induced current at 5 uM relative to control; assay type: functional, tissue-based; design: scale not given: the % may be the effect or the level left; procedure, shortened: as §2
[11] = target: T1, Glutamate NMDA receptor (Rattus norvegicus); assay: Antagonist activity at NMDA receptor in rat cerebral cortex neurons assessed as 50 uM NMDA-induced current at 1 uM relative to control; assay type: functional; design: scale not given: the % may be the effect or the level left; procedure, shortened: as §2
[12] = target: T1, Glutamate NMDA receptor (Rattus norvegicus); assay: Antagonist activity at NMDA receptor in rat cerebral cortex neurons assessed as 100 uM NMDA-induced current at 1 uM relative to control; assay type: functional, tissue-based; design: scale not given: the % may be the effect or the level left; procedure, shortened: as §2
[13] = target: T1, Glutamate NMDA receptor (Rattus norvegicus); assay: Antagonist activity at NMDA receptor in rat cerebral cortex neurons assessed as 100 uM NMDA-induced current at 0.5 uM relative to control; assay type: functional, tissue-based; design: scale not given: the % may be the effect or the level left; procedure, shortened: as §2
[14] = target: T1, Glutamate NMDA receptor (Rattus norvegicus); assay: Antagonist activity at NMDA receptor in rat cerebral cortex neurons assessed as 5000 uM NMDA-induced current at 30 uM relative to control; assay type: functional, tissue-based; design: scale not given: the % may be the effect or the level left; procedure, shortened: as §2
[15] = target: T1, Glutamate NMDA receptor (Rattus norvegicus); assay: Antagonist activity at NMDA receptor in rat cerebral cortex neurons assessed as 10000 uM NMDA-induced current at 10 uM relative to control; assay type: functional, tissue-based; design: scale not given: the % may be the effect or the level left; procedure, shortened: as §2
[16] = target: T1, Glutamate NMDA receptor (Rattus norvegicus); assay: Antagonist activity at NMDA receptor in rat cerebral cortex neurons assessed as 5000 uM NMDA-induced current at 0.5 uM relative to control; assay type: functional, tissue-based; design: scale not given: the % may be the effect or the level left; procedure, shortened: as §2
[17] = target: T1, Glutamate NMDA receptor (Rattus norvegicus); assay: Antagonist activity at NMDA receptor in rat cerebral cortex neurons assessed as 50 uM NMDA-induced current at 30 uM relative to control; assay type: functional, tissue-based; design: scale not given: the % may be the effect or the level left; procedure, shortened: as §2
[18] = target: T1, Glutamate NMDA receptor (Rattus norvegicus); assay: Antagonist activity at NMDA receptor in rat cerebral cortex neurons assessed as 5000 uM NMDA-induced current at 1 uM relative to control; assay type: functional, tissue-based; design: scale not given: the % may be the effect or the level left; procedure, shortened: as §2
[19] = target: T1, Glutamate NMDA receptor (Rattus norvegicus); assay: Antagonist activity at NMDA receptor in rat cerebral cortex neurons assessed as 10000 uM NMDA-induced current at 2 uM relative to control; assay type: functional, tissue-based; design: scale not given: the % may be the effect or the level left; procedure, shortened: as §2
[20] = target: T1, Glutamate NMDA receptor (Rattus norvegicus); assay: Antagonist activity at NMDA receptor in rat cerebral cortex neurons assessed as 100 uM NMDA-induced current at 2 uM relative to control; assay type: functional, tissue-based; design: scale not given: the % may be the effect or the level left; procedure, shortened: as §2
[21] = target: T1, Glutamate NMDA receptor (Rattus norvegicus); assay: Antagonist activity at NMDA receptor in rat cerebral cortex neurons assessed as 10000 uM NMDA-induced current at 1 uM relative to control; assay type: functional, tissue-based; design: scale not given: the % may be the effect or the level left; procedure, shortened: as §2
[22] = target: T1, Glutamate NMDA receptor (Rattus norvegicus); assay: Antagonist activity at NMDA receptor in rat cerebral cortex neurons assessed as 5000 uM NMDA-induced current at 2 uM relative to control; assay type: functional, tissue-based; design: scale not given: the % may be the effect or the level left; procedure, shortened: as §2
[23] = organism: Rattus norvegicus; assay: Agonist activity at AMPA receptor in rat purkinje neurons assessed as increase in potentiation of kainate-induced transmembrane current at 30 uM by patch-clamp technique relative to S-ethyl-N-allyl-N',N'-dibenzylisothiourea hydroiodide; assay type: functional
[24] = target: T1, Glutamate NMDA receptor (Rattus norvegicus); assay: Antagonist activity at NMDA receptor in rat cerebral cortex neurons assessed as 5000 uM NMDA-induced current at 10 uM relative to control; assay type: functional, tissue-based; design: scale not given: the % may be the effect or the level left; procedure, shortened: as §2
[25] = target: T1, Glutamate NMDA receptor (Rattus norvegicus); assay: Antagonist activity at NMDA receptor in rat cerebral cortex neurons assessed as 10000 uM NMDA-induced current at 5 uM relative to control; assay type: functional, tissue-based; design: scale not given: the % may be the effect or the level left; procedure, shortened: as §2
[26] = target: T1, Glutamate NMDA receptor (Rattus norvegicus); assay: Antagonist activity at NMDA receptor in rat cerebral cortex neurons assessed as 50 uM NMDA-induced current at 5 uM relative to control; assay type: functional, tissue-based; design: scale not given: the % may be the effect or the level left; procedure, shortened: as §2
[27] = target: T1, Glutamate NMDA receptor (Rattus norvegicus); assay: Antagonist activity at NMDA receptor in rat cerebral cortex neurons assessed as 50 uM NMDA-induced current at 0.5 uM relative to control; assay type: functional, tissue-based; design: scale not given: the % may be the effect or the level left; procedure, shortened: as §2
[28] = target: T1, Glutamate NMDA receptor (Rattus norvegicus); assay: Antagonist activity at NMDA receptor in rat cerebral cortex neurons assessed as 100 uM NMDA-induced current at 10 uM relative to control; assay type: functional, tissue-based; design: scale not given: the % may be the effect or the level left; procedure, shortened: as §2
[29] = target: T1, Glutamate NMDA receptor (Rattus norvegicus); assay: Antagonist activity at NMDA receptor in rat cerebral cortex neurons assessed as 10000 uM NMDA-induced current at 0.5 uM relative to control; assay type: functional, tissue-based; design: scale not given: the % may be the effect or the level left; procedure, shortened: as §2
[30] = target: T1, Glutamate NMDA receptor (Rattus norvegicus); assay: Antagonist activity at NMDA receptor in rat cerebral cortex neurons assessed as 100 uM NMDA-induced current at 30 uM relative to control; assay type: functional, tissue-based; design: scale not given: the % may be the effect or the level left; procedure, shortened: as §2
[31] = target: T1, Glutamate NMDA receptor (Rattus norvegicus); assay: Antagonist activity at NMDA receptor in rat cerebral cortex neurons assessed as 100 uM NMDA-induced current at 5 uM relative to control; assay type: functional, tissue-based; design: scale not given: the % may be the effect or the level left; procedure, shortened: as §2

Activity [1]: Active
fold change (FC) [2]: 7
Activity [3]: Active
Activity [4]: 150%
Activity [5]: Active
Activity [6]: 60%
Compound: NS(=O)(=O)c1cc2c(cc1Cl)NC(C1CC3C=CC1C3)NS2(=O)=O (configuration not stated)

Activity [7]: 31%
Activity [8]: 3%
Activity [9]: 48%
Activity [10]: 20%
Activity [11]: 68%
Activity [12]: 48%
Activity [13]: 99%
Activity [14]: 4%
Activity [15]: 10%
Activity [16]: 59%
Activity [17]: 11%
Activity [1]: Active
Activity [18]: 35%
Activity [19]: 26%
Activity [20]: 55%
Activity [21]: 35%
Activity [22]: 36%
Activity [23]: 5%
Activity [24]: 14%
Activity [25]: 16%
Activity [26]: 34%
fold change (FC) [2]: 26.9
Activity [27]: 98%
Activity [3]: Active
Activity [4]: 290%
Activity [28]: 23%
Activity [5]: Active
Activity [29]: 45%
Activity [30]: 8%
Activity [6]: 132%
Activity [31]: 35%
Compound: C=CC/N=C(\SCC)N(Cc1ccccc1)Cc1ccccc1
